Measurements taken from ChEMBL document CHEMBL2163251, “Synthesis and pharmacological evaluation of indolinone derivatives as novel ghrelin receptor antagonists” (Bioorg Med Chem, 2012).
Active and inactive are the calls of the source. No cut-off for these calls is given here.

Columns and labels:
Rattus norvegicus [1] = assay: Inhibition of ghrelin induced food intake in CD rat at 10 mg/kg, ip administered 30 mins prior to icv ghrelin challenge measured after 2 hrs; format: functional; conditions: route intraperitoneal
Summary of the method: (§1)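 Adult male CD rats (200–300 g) fitted with lateral-ventricle cannulae. Dosed 10 mg/kg ip 30 min before icv rat ghrelin (10 µg/rat in 15 µl) or saline. Cumulative food intake measured hourly for 4 h, n=6–7 per group.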

[2] = target: T1, Growth hormone secretagogue receptor type 1 (Homo sapiens, UniProt Q92847); assay: Displacement of [125I]-ghrelin from human GHSR1 expressed in CHO-CREluc cells after 1 hr by scintillation counting; format: cell-based
T1 sequence (Q92847 whole entry): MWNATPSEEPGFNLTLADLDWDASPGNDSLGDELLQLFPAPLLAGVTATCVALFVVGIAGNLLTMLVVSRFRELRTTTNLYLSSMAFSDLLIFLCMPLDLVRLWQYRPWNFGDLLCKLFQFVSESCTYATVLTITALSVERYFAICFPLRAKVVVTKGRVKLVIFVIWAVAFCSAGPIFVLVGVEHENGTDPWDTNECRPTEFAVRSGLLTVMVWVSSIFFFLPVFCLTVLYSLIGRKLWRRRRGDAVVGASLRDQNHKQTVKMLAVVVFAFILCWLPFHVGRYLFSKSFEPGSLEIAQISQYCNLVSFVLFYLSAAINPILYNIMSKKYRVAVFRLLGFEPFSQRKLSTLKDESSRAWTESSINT
Summary of the method: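 Crude membranes from CHO-CREluc-hGHSR1a cells were homogenized in TM buffer (10 mM Tris-HCl pH 7.4, 10 mM MgCl2) and spun at 40,000g. Incubated 1 h in TM buffer with 0.25% BSA and 10% dialysed FBS, 0.25 nM [125I] human ghrelin and increasing compound concentrations. Harvested on PEI-pretreated GF/B filters and washed with cold buffer. Bound radioactivity counted by scintillation.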

[3] = Binding affinity at muscarinic receptor at 10 uM
[4] = Binding affinity at adrenergic receptor at 10 uM
Rattus norvegicus [5] = assay: Inhibition of ghrelin induced food intake in CD rat at 10 mg/kg, ip administered 30 mins prior to icv ghrelin challenge measured after 1 hr; format: functional; conditions: route intraperitoneal; summary of the method: as §1
Rattus norvegicus [6] = assay: Inhibition of gastric emptying in CD rat at 10 mg/kg, ip; format: functional; conditions: Stomach, route intraperitoneal
Summary of the method: (§2)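 24 h fasted male CD rats dosed ip (vehicle 2 ml/kg), no ghrelin. BaSO4 meal (75% w/v in 0.5% CMC, 1 ml/100 g) given by gavage. Rats killed at 0 or 60 min and stomach content weighed. Result expressed relative to the mean content of drug-free controls killed at t=0.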

[7] = Permeability across human Caco2/TC7 cells compound transport; format: ADME, cell-based; conditions: Caco-2, read-out: permeability
Rattus norvegicus [8] = assay: Inhibition of ghrelin induced food intake in CD rat at 10 mg/kg, ip administered 30 mins prior to icv ghrelin challenge measured after 3 hrs; format: functional; conditions: route intraperitoneal; summary of the method: as §1
[9] = Drug metabolism in human liver microsomes at 5 uM after 24 hrs; format: ADME, Microsome; conditions: read-out: Drug metabolism
Summary of the method: (§3)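 Compound at 5 µM incubated 24 h with isolated hepatic microsomal fractions from mouse, rat or human.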

[10] = Binding affinity at receptor at 10 uM
Mus musculus [11] = assay: Inhibition of ghrelin-induced food intake in fasted C57/BL6N mouse at 10 mg/kg, ip up to 6 hrs; format: functional, organism-based; parameters: dose 10 mg/kg
Summary of the method: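 Male C57BL/6 mice fasted overnight and dosed ip 10 mg/kg (vehicle 10 ml/kg) 1 h before refeeding. Cumulative food intake recorded after food return.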

Hepatocyte = assay: Intrinsic clearance in human hepatocytes assessed per million cells at 5 uM; format: ADME, cell-based
[12] = Binding affinity at opioids receptor at 10 uM
[13] = Binding affinity at histamine receptor at 10 uM
[14] = Permeability across human Caco2/TC7 cells assessed as compound recovery; format: ADME, cell-based; conditions: Caco-2, read-out: permeability
P-glycoprotein = assay: P-glycoprotein-mediated efflux ratio of the compound; format: ADME; conditions: not told
[15] = target: T1, Growth hormone secretagogue receptor type 1; assay: Antagonist activity at human GHSR1 expressed in CHO-CREluc cells after 4 hrs by Luciferase reporter assay; format: functional, cell-based
Summary of the method: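 hGHSR1a stably cloned into CHO line carrying CRE-luciferase reporter (six CRE upstream of firefly luciferase). Cells plated in MEM with 10% dialysed FBS. Stimulation medium held 0.1 µM forskolin and 3 nM human ghrelin. Luciferase read by photon counting.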

Rattus norvegicus [16] = assay: Inhibition of ghrelin-induced gastric emptying in CD rat at 10 mg/kg, ip; format: functional; conditions: Stomach, route intraperitoneal
Summary of the method: (§4)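 24 h fasted male CD rats dosed ip (vehicle 2 ml/kg), then given rat ghrelin 20 µg/kg iv. BaSO4 meal (75% w/v in 0.5% CMC, 1 ml/100 g) given by gavage. Stomach content weighed at 0 or 60 min and compared with drug-free controls killed at t=0.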

[17] = Binding affinity at dopamine receptor at 10 uM
[18] = Binding affinity at adenosine receptor at 10 uM
[19] = Drug metabolism in mouse liver microsomes at 5 uM after 24 hrs; format: ADME, Microsome; conditions: read-out: Drug metabolism; summary of the method: as §3
[20] = Binding affinity at serotonin receptor at 10 uM
[21] = Binding affinity at cannbinoids receptor at 10 uM
Rattus norvegicus [22] = assay: Inhibition of ghrelin induced food intake in CD rat at 10 mg/kg, ip administered 30 mins prior to icv ghrelin challenge measured after 4 hrs; format: functional; conditions: route intraperitoneal; summary of the method: as §1
Rattus norvegicus [23] = assay: Inhibition of ghrelin-induced gastric emptying in CD rat at 3 mg/kg, ip; format: functional; conditions: Stomach, route intraperitoneal; summary of the method: as §4
Mus musculus [24] = assay: Effect of glucose tolerance in fasted C57/BL6N mouse assessed as inhibition of glucose excursion at 30 mg/kg, po administered 30 mins before glucose challenge measured after 20 to 120 mins by IPGTT; format: functional
Summary of the method: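 Male C57/Bl6N mice fasted 16–18 h, then given 30 mg/kg or vehicle by oral gavage. Fasting glucose read from tail blood 30 min after dosing. Glucose 2 g/kg ip given 30 min later, with glucose measured at 20–120 min. […] calculated by trapezoidal method and expressed as % of vehicle AUC.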

Rattus norvegicus [25] = assay: Inhibition of gastric emptying in CD rat at 3 mg/kg, ip; format: functional; conditions: Stomach, route intraperitoneal; summary of the method: as §2
[26] = Binding affinity at vasopressin receptor at 10 uM
Rattus norvegicus [27] = assay: Inhibition of ghrelin-induced gastric emptying in ip dosed CD rat; format: functional, organism-based; conditions: Stomach; summary of the method: as §4
[28] = Drug metabolism in rat liver microsomes at 5 uM after 24 hrs; format: ADME, Microsome; conditions: read-out: Drug metabolism; summary of the method: as §3

CCN1CCN(CC(=O)NC2(c3ccc(Cl)c(Cl)c3)C(=O)Nc3cc(Cl)cc(Cl)c32)CC1 (single isomer, unassigned; (+))
inhibition in vivo at 10 mg/kg (Rattus norvegicus [1]): 60% | Ki [2]: 8 nM | Activity [3]: inactive | Activity [4]: inactive | inhibition in vivo at 10 mg/kg (Rattus norvegicus [5]): 58% | inhibition in vivo at 10 mg/kg (Rattus norvegicus [6]): 55% | Papp [7]: 0.385 ×10⁻⁶ cm/s | inhibition in vivo at 10 mg/kg (Rattus norvegicus [8]): 61% | metabolised at 24 h, 5 µM [9]: 41% | Activity [10]: inactive | inhibition (Mus musculus [11]): Active | CLint (Hepatocyte): 0.097 mL/h/10⁶ cells | Activity [12]: inactive | Activity [13]: inactive | recovery [14]: 51.8% | efflux ratio (P-glycoprotein): 6.6 | IC50 [15]: 7 nM | inhibition in vivo at 10 mg/kg (Rattus norvegicus [16]): 62% | Activity [17]: inactive | Activity [18]: inactive | metabolised at 24 h, 5 µM [19]: 44% | Activity [20]: inactive | Activity [21]: inactive | inhibition in vivo at 10 mg/kg (Rattus norvegicus [22]): 53% | inhibition in vivo at 3 mg/kg (Rattus norvegicus [23]): 55% | inhibition in vivo at 30 mg/kg (Mus musculus [24]): 32% | inhibition in vivo at 3 mg/kg (Rattus norvegicus [25]): 68% | Activity [26]: inactive | inhibition (Rattus norvegicus [27]): Dose-dependent effect | metabolised at 24 h, 5 µM [28]: 45%
